Data from ChEMBL document CHEMBL4196009, “Novel vitexin-inspired scaffold against leukemia” (Eur J Med Chem, 2018).
Activity calls are given as the source filed them. No cut-off for these calls is given here.

Columns and labels:
Homo sapiens = species: Homo sapiens; assay: Inhibition of RNA polymerase 2 C-terminal domain phosphorylation at Ser2 residue in human KOPN8 cells at 10 uM pre-treated with NAC for 1 hr and measured after 3 hrs by Western blot analysis relative to control; type: cell-based
Method in brief: (§1)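 KOPN-8 cells were exposed to compound for 3 h and 24 h, with or without N-acetylcysteine added to a parallel set as antioxidant. Lysates were analysed by Western blot for cleaved PARP, Mcl-1, Ser-2-phosphorylated RNAPII CTD, cMyc, total Rb and pRb. Signals were compared against controls for dose-dependent change.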

UoC-B1 = assay: Antiproliferative activity against human UOCB1 cells after 72 hrs by CelTiter-Glo assay; type: functional, cell-based; conditions: UoC-B1, 72 h
[1] = target: T1, Retinoblastoma-associated protein (Homo sapiens) (UniProt P06400); assay: Inhibition of Rb phosphorylation in human KOPN8 cells assessed as ratio of phosphorylated Rb to total Rb levels at 30 uM after 24 hrs by Western blot analysis relative to control; type: cell-based
T1 sequence (whole entry): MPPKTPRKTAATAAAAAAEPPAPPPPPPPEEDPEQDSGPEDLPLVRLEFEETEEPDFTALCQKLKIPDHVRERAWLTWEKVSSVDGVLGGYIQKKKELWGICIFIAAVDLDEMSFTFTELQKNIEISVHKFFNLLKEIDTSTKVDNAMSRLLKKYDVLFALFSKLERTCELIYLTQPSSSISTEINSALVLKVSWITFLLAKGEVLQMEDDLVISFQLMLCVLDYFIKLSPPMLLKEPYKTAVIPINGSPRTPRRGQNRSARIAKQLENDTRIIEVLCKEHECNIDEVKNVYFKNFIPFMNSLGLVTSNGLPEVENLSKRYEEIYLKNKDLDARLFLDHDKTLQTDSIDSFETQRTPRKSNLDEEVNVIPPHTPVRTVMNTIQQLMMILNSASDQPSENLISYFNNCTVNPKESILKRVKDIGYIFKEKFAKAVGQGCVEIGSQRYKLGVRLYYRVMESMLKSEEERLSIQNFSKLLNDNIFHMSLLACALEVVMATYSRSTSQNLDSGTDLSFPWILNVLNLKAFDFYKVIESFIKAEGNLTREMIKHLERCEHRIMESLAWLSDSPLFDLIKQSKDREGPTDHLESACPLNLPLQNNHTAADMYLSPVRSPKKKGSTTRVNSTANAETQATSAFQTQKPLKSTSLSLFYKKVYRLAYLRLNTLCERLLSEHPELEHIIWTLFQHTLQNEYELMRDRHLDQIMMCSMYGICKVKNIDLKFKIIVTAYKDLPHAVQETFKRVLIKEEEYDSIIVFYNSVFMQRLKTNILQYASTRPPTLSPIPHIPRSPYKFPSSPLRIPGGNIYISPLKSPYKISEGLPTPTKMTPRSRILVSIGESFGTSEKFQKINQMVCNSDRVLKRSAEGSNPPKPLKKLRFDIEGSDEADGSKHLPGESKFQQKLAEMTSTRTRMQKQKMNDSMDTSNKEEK
Method in brief: (§2)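 KOPN-8 pre-B ALL cells were treated for 3 h and 24 h, with or without N-acetyl cysteine added to a parallel set of cells as an antioxidant/ROS quencher. Lysates were analysed by Western blot for phosphorylated Rb and total Rb. The same blots also probed PARP cleavage, Mcl-1, Ser-2-phosphorylated RNAPII CTD and cMyc.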

KOPN-8 [2] = assay: Induction of apoptosis in human KOPN8 cells assessed as effect on Mcl-1 level at 100 uM pre-treated with NAC for 1 hr and measured after 3 hrs by Western blot analysis relative to control; type: functional; method in brief: as §1
KOPN-8 [3] = assay: Antiproliferative activity against human KOPN8 cells after 72 hrs by CelTiter-Glo assay; type: functional, cell-based; conditions: KOPN-8, 72 h
KOPN-8 [4] = assay: Effect on c-Myc expression in human KOPN8 cells at 100 uM after 3 hrs by Western blot analysis relative to control; type: functional
Method in brief: (§3)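 KOPN-8 cells were treated at 10–100 µM final, with or without N-acetylcysteine co-addition, for 3 h and 24 h. Lysates were analysed by Western blot for PARP cleavage, Mcl-1, phospho-Ser2 RNAPII CTD, c-Myc, total Rb and pRb. Levels are relative to the vehicle control.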

KOPN-8 [5] = assay: Effect on c-Myc expression in human KOPN8 cells at 30 uM pre-treated with NAC for 1 hr and measured after 24 hrs by Western blot analysis relative to control; type: functional
KOPN-8 [6] = assay: Effect on c-Myc expression in human KOPN8 cells at 10 uM after 3 hrs by Western blot analysis relative to control; type: functional; method in brief: as §3
HepG2 = assay: Antiproliferative activity against human HepG2 cells after 72 hrs by CelTiter-Glo assay; type: functional, cell-based; conditions: HepG2, 72 h
[7] = target: T1, Retinoblastoma-associated protein (Homo sapiens); assay: Inhibition of Rb phosphorylation in human KOPN8 cells assessed as ratio of phosphorylated Rb to total Rb levels at 10 uM pre-treated with NAC for 1 hr and measured after 3 hrs by Western blot analysis relative to control; type: cell-based; method in brief: as §2
SUP-B15 = assay: Antiproliferative activity against human SUP-B15 cells after 72 hrs by CelTiter-Glo assay; type: functional, cell-based; conditions: SUP-B15, 72 h
SEM cells = assay: Antiproliferative activity against human SEM cells after 72 hrs by CelTiter-Glo assay; type: functional, cell-based
[8] = target: T1, Retinoblastoma-associated protein (Homo sapiens); assay: Inhibition of Rb phosphorylation in human KOPN8 cells assessed as ratio of phosphorylated Rb to total Rb levels at 100 uM pre-treated with NAC for 1 hr and measured after 3 hrs by Western blot analysis relative to control; type: cell-based; method in brief: as §2
MCF7 = assay: Induction of oxidative stress in human MCF7 cells transfected with mRuby-Mito-7 with fugene assessed as increase in intracellular total ROS levels at 50 uM measured after 1 hr by fluorimetric analysis; type: functional, cell-based
Method in brief: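 MCF-7 cells carried an mRuby-Cox8A mitochondrial label. They were exposed to 50 of compound, alone or together with 50 of N-acetylcysteine, for 1 h. Cells were then stained with CellROX green (ex/em 485/520 nm) plus Hoechst 33342 nuclear stain. Total and mitochondrial ROS fluorescence was imaged in live cells and quantified relative to control.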

BJ = assay: Antiproliferative activity against human BJ cells after 72 hrs by CelTiter-Glo assay; type: cell-based
[9] = target: T1, Retinoblastoma-associated protein (Homo sapiens); assay: Inhibition of Rb phosphorylation in human KOPN8 cells assessed as ratio of phosphorylated Rb to total Rb levels at 0.5 uM after 24 hrs by Western blot analysis relative to control; type: cell-based; method in brief: as §1
KOPN-8 [10] = assay: Induction of apoptosis in human KOPN8 cells assessed as necrotic cells at 5 uM after 24 hrs by Annexin V-FITC/propidium iodide staining-based flow cytometry (reference value: 0.2%); type: functional
Method in brief: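 KOPN-8 cells were treated for 24 h, with a DMSO vehicle control and a staurosporine positive control. Cells were stained with FITC-Annexin V and propidium iodide and analysed by flow cytometry. Quadrant gating separated viable, early apoptotic, late apoptotic (Q2) and necrotic populations.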

KOPN-8 [11] = assay: Effect on c-Myc expression in human KOPN8 cells at 0.5 uM after 3 hrs by Western blot analysis relative to control; type: functional
MDA-MB-231 = assay: Cell cycle arrest in human MDA-MB-231 cells assessed as accumulation at G0/G1 phase at 5 uM after 24 hrs by propidium iodide staining-based flow cytometry (reference value: 70.47%); type: functional

COc1ccc(-c2c(I)c(=O)c3c(OC)cc(OC)cc3n2S(=O)(=O)c2ccc(OC)cc2)cc1
fold change (FC) (Homo sapiens): 1
EC50 (UoC-B1): 2.55 µM
fold change (FC) [1]: 1
fold change (FC) (KOPN-8 [2]): 0.5
EC50 (KOPN-8 [3]): 8.58 µM
fold change (FC) (KOPN-8 [4]): 0.2
fold change (FC) (KOPN-8 [5]): 1
fold change (FC) (KOPN-8 [6]): 0.9
EC50 (HepG2): > 17.3 µM
fold change (FC) [7]: 1
EC50 (SUP-B15): 12.3 µM
EC50 (SEM cells): 5.52 µM
fold change (FC) [8]: 1.1
Activity (MCF7): Active
EC50 (BJ): > 34.5 µM

CN(C)C(=O)c1cc2cnc(Nc3ccc(N4CCNCC4)cn3)nc2n1C1CCCC1 [RIBOCICLIB]
EC50 (UoC-B1): > 65.5 µM
EC50 (KOPN-8 [3]): 0.501 µM
fold change (FC) [9]: 0.9
Activity (KOPN-8 [10]): 0.3%
EC50 (HepG2): 0.286 µM
EC50 (SUP-B15): > 65.5 µM
EC50 (SEM cells): 0.461 µM
fold change (FC) (KOPN-8 [11]): 1
Activity (MDA-MB-231): 90.85%
EC50 (BJ): > 65.5 µM
